VIM-2 inhibitor – inhibitors of Pseudomonas aeruginosa VIM-2 metallo-beta-lactamase. purified VIM-2, nitrocefin hydrolysis, epi-absorbance fluorescence. inhibition, % at 5.6 µM. 290,000 compounds, 0.89% hits. AID 1527;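 active = inhibition above the mean of all tested compounds plus 3 SD, cutoff set per screening run, cut at about 7.5% in these data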;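 also: red hydrolysis product quenches plate fluorescence so inhibitors raise well fluorescence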
Mdm2-MdmX inh – human Mdm2/MdmX binding inhibition. 330,000 compounds, 3% hits. inhibition, % at 8 µM. AID 485346. SaOS-2 split-luciferase Mdm2/MdmX complementation, luminescence;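 active = inhibition of at least 50% at 8 µM in the primary screen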
IMP-1 inhibitor – inhibitors of Pseudomonas aeruginosa IMP-1 metallo-beta-lactamase; purified IMP-1, nitrocefin hydrolysis, epi-absorbance fluorescence; 290,000 compounds, 0.45% hits; AID 1556; inhibition, % at 5.6 µM;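 active = inhibition above the mean plus 3 SD of all compounds in the same screening run, cut at about 4.5% in these data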
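System: purified recombinant IMP-1 beta-lactamase. Medium: Zinc- and detergent-supplemented HEPES buffer, pH 7.1. Compound: one 5.6 µM dose […]. Schedule: 15 min preincubation plus 25 min reaction at 25 °C. Technique: Epi-absorbance fluorescence, 480 nm excitation, 530 nm emission.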
Jurkat NFkB inh – lowers PMA/ionomycin-induced NF-kB signal in Jurkat cells. PMA/ionomycin-induced NF-kB luciferase reporter, luminescence. inhibition, % at 4 µM. 330,000 compounds, 0.53% hits. AID 435003; in the data active = inhibition above about 50%
aSyn 5UTR inh – MLPCN primary screen, SNCA 5' untranslated region. alpha-synuclein 5'UTR reporter, inhibitor activity. inhibition, % (tested at 7.5 µM). 300,000 compounds, 0.82% hits; in the data active = inhibition above about 60%; inconclusive = no clear call, values can overlap the other calls;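 also: H4 neuroglioblastoma cells stably carrying SNCA 5'UTR luciferase fusion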
697 NFkB inh – lowers PMA/ionomycin-induced NF-kB signal in 697 B cells; 697 B-cell NF-kB luciferase reporter, 16 h; inhibition, % at 4 µM; 330,000 compounds, 0.33% hits; in the data active = inhibition above about 35%
Mdm2-MdmX conf – human Mdm2/MdmX binding inhibition, confirmed. luminescent assay. 10,000 compounds, 55% hits. AID 489028. inhibition, % at 8 µM. shares compounds with Mdm2-MdmX inh; in the data active = inhibition above about 40%
FLuc counter – full-length luciferase inhibition in Mdm2/MdmX counter-screen. shares compounds with Mdm2-MdmX inh. SaOS-2 full-length luciferase counterscreen, luminescence. inhibition, % at 8 µM. 6,200 compounds, 77% hits. AID 504607;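 active = mean inhibition at 8 µM reaching about 37%, which flags the compound as non-specific, limit read from the data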;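 also: p53-null SaOS-2 cells with luciferase driven by a doxycycline-inducible promoter; compound on cells about two nights before reading with doxycycline added after day one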
Of the large screens only hits and unclear results are named; the others gave an inactive call (follow-up assays come after a bar, where shown); ! = repeats disagree. Sampled rows, rich in hits. Any-hit rate of the full collection: about 4.7%.

COc1ccc(-n2nc(C(=O)Nc3ccc(OC)c(OC)c3)c3c4ccccc4n(C)c3c2=O)cc1	Mdm2-MdmX inh 76 | Mdm2-MdmX conf inactive
CCc1ccc(NC(=O)CSc2nc3n[nH]c(C)c3c(=N)n2-c2cccc(OC)c2)cc1	Mdm2-MdmX inh 66 | Mdm2-MdmX conf 56 | FLuc counter 61
C#CCOn1c(-n2nc(C)cc2C)nc2ccccc2c1=O	none
CCn1c(SCC(=O)N2CCN(c3ccccc3)CC2)nc2c([nH]c3ccccc32)c1=O	Mdm2-MdmX inh 58 | Mdm2-MdmX conf inactive | FLuc counter 86
CC(=O)N1c2ccc(S(=O)(=O)N(C)CC(=O)Nc3cccc(C)c3)cc2CC1C (configuration not stated)	none
C=CCC[C@H](Cc1ccc(F)cc1)C(=O)OC[C@H](Cc1c[nH]c2ccccc12)NC(=O)[C@@H](CC=C)CC(=O)N[C@@H](CO)Cc1ccccc1	Mdm2-MdmX inh 77 (no result: VIM-2 inhibitor, IMP-1 inhibitor, aSyn 5UTR inh) | Mdm2-MdmX conf 42 | FLuc counter 49
COC(=O)[C@]1(C)N[C@H](c2ccc(-c3ccc(F)cc3)cc2)[C@@H]2C(=O)N(C)C(=O)[C@@H]21	none (no result: VIM-2 inhibitor, IMP-1 inhibitor)
CCOC(=O)N1CCN(S(=O)(=O)c2ccc(C(=O)Nc3sc4c(c3C(N)=O)CC(C)(C)NC4(C)C)cc2)CC1	none
CN1CCN(C(c2ccc(Cl)cc2)c2cc(Cl)c3cccnc3c2O)CC1 (configuration not stated)	Mdm2-MdmX inh 73, aSyn 5UTR inh 77 | Mdm2-MdmX conf 72 | FLuc counter 38
COc1cc(-c2noc(C)c2C#CCO)cc(OC)c1OC	none
FC(F)(F)c1cccc(Oc2nc(-c3ccccc3)nnc2C(F)(F)F)c1	none
CCC1Nc2ncnc(N3CCc4ccccc4C3)c2N(Cc2ccc(Cl)cc2)C1=O (configuration not stated)	none (no result: VIM-2 inhibitor, IMP-1 inhibitor, aSyn 5UTR inh)
Cc1ccc(NC(=O)Cn2ccc(=O)[nH]c2=O)cc1	none
O=C(OCc1cc(=O)n2c(n1)sc1ccccc12)c1ccc2c(=O)n3c(nc2c1)CCC3	none (no result: VIM-2 inhibitor, IMP-1 inhibitor)
COc1ccc2sc(-c3ccc(SC)cc3)c(-c3ccc(O)cc3)c2c1	Mdm2-MdmX inh 54 (no result: VIM-2 inhibitor, IMP-1 inhibitor, aSyn 5UTR inh) | Mdm2-MdmX conf inactive
CCCOc1ccc(Oc2ccc(S(=O)(=O)N3CCN(C)CC3)cn2)cc1	none (no result: VIM-2 inhibitor, IMP-1 inhibitor)
COc1ccc(OC)c(NC(=O)CN(Cc2ccc(F)cc2)C2CCCCC2)c1	Mdm2-MdmX inh 51.7 | Mdm2-MdmX conf inactive
CC(C)(C)c1ccc(C(=O)NNC(=O)CCC(=O)Nc2ccccc2)cc1	none
CCOC(=O)c1[nH]c2ccc(OC)cc2c1NC(=S)N1CCN(c2cccc(Cl)c2)CC1	Mdm2-MdmX inh 50 | Mdm2-MdmX conf inactive
Cc1ccc(NC(=S)N=Nc2c(O)[nH]c3ccccc23)cc1	Mdm2-MdmX inh 64.8 | Mdm2-MdmX conf 51.5 | FLuc counter 66.8
COc1cccc(NC(=O)CSc2nc3n[nH]c(C)c3c(=N)n2-c2cccc(OC)c2)c1	none
C[C@]12C(=O)N(c3ccc(C(F)(F)F)cc3)C(=O)N1[C@H]1c3ccccc3OC[C@@H]1[C@H]2c1ccccc1	Mdm2-MdmX inh 57 (no result: VIM-2 inhibitor, IMP-1 inhibitor, aSyn 5UTR inh) | Mdm2-MdmX conf inactive
COc1ccc(/C=N/NC(=O)c2nc(-c3ccccc3)cc(-c3ccccc3)n2)cc1O	Mdm2-MdmX inh 56 | Mdm2-MdmX conf inactive | FLuc counter 121
Cc1cc(NC(=O)C2CCCC2)nc2c1c(=O)oc1ccccc12	none
COc1ccccc1NC(=O)C(C)OC(=O)c1cccc(-n2cnnn2)c1 (configuration not stated)	none (no result: VIM-2 inhibitor, IMP-1 inhibitor)
Cc1ccc(S(=O)(=O)N2CCC(C(=O)OCC(=O)N3CCCC(C)C3)CC2)cc1C (configuration not stated)	none (no result: VIM-2 inhibitor, IMP-1 inhibitor)
O=C(CCCNC(=O)c1ccc(Cl)cc1)Nc1ccccc1C(F)(F)F	none
C[C@@H](C(=O)Nc1ccc2c(c1)OCCO2)n1c(=O)[nH]c2ccccc2c1=O	Mdm2-MdmX inh 62 | Mdm2-MdmX conf 81 | FLuc counter 76
O=C(NC(CSCc1ccccc1)C(=O)N/N=C/c1ccc(O)cc1O)c1ccc([N+](=O)[O-])cc1 (configuration not stated)	Mdm2-MdmX inh 65.0, aSyn 5UTR inh 83.7 | Mdm2-MdmX conf 74.0 | FLuc counter inactive
COc1cc(/C=C/C(=O)c2ccc(Cl)s2)cc(OC)c1O	Mdm2-MdmX inh 65 | Mdm2-MdmX conf 51 | FLuc counter 45
Cc1ccc(C(C(=O)NCc2ccccc2)N(Cc2cccs2)C(=O)c2ccc3c(c2)OCCO3)cc1 (configuration not stated)	Mdm2-MdmX inh 78.7 | Mdm2-MdmX conf 77.7 | FLuc counter 69.2
c1ccc(CNc2nc(N3CCN(Cc4ccccc4)CC3)nc3ccccc23)cc1	Mdm2-MdmX inh 81.0 | Mdm2-MdmX conf inactive

Screens from PubChem BioAssay.
